Test results taken from ChEMBL document CHEMBL4334554, “Structure-Guided Design of Substituted Biphenyl Butanoic Acid Derivatives as Neprilysin Inhibitors” (ACS Med Chem Lett, 2020).
Activity calls are given as the source filed them. The calls are words filed in the database; no cut-off is given here.

Key:
Rattus norvegicus [1] = test: In vivo inhibition of NEP in Sprague-Dawley rat assessed as increase in PANP level at 30 mg/kg, po measured after 15 mins; type: functional, organism-based
In short: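 Conscious, chronically cannulated adult male Sprague–Dawley rats received an IV infusion of rat ANP to saturate natriuretic peptide clearance receptors, so ANP elimination relied mainly on NEP. The ethyl ester prodrug was then given orally at 30 mg/kg. Blood was drawn at baseline before dosing and at intervals up to 8 h, and plasma ANP was expressed as % baseline, with parallel PK.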

[2] = AUC (0 to 7 hrs) in Sprague-Dawley rat at 1 mg/kg, iv measured upto 24 hrs by HPLC-MS/MS analysis; type: ADME, organism-based; parameters: time < 7 hr, dose 1 mg/kg, route intravenous; conditions: in vivo
[3] = Volume of distribution at steady state in Sprague-Dawley rat at 1 mg/kg, iv measured upto 24 hrs by HPLC-MS/MS analysis; type: ADME, organism-based; conditions: in vivo, read-out: Vdss
[4] = Terminal half life in Sprague-Dawley rat at 1 mg/kg, iv measured upto 24 hrs by HPLC-MS/MS analysis; type: ADME, organism-based; conditions: in vivo, read-out: beta t1/2 (converted)
[5] = Clearance in Sprague-Dawley rat at 1 mg/kg, iv measured upto 24 hrs by HPLC-MS/MS analysis; type: ADME, organism-based; conditions: in vivo
[6] = Prodrug activation in monkey; parameters: species or system Macaca mulatta; conditions: rhesus monkey
[7] = Prodrug activation in rat
[8] = Oral bioavailability in Sprague-Dawley rat at 3 mg/kg measured upto 24 hrs by HPLC-MS/MS analysis; type: ADME, organism-based; conditions: in vivo
[9] = Prodrug activation in dog; parameters: species or system Canis lupus familiaris
[10] = Cmax in Sprague-Dawley rat at 3 mg/kg, po measured upto 24 hrs by HPLC-MS/MS analysis; type: ADME, organism-based; parameters: dose 3 mg/kg, route oral; conditions: in vivo
[11] = AUC (0 to 7 hrs) in Sprague-Dawley rat at 3 mg/kg, po measured upto 24 hrs by HPLC-MS/MS analysis; type: ADME, organism-based; parameters: time < 7 hr, dose 3 mg/kg, route oral; conditions: in vivo
Rattus norvegicus [12] = test: In vivo inhibition of NEP in po dosed Sprague-Dawley rat assessed as increase in PANP level measured up to 8 hrs; type: functional, organism-based
In short: (§1)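 ANP potentiation model in conscious, chronically cannulated adult male Sprague–Dawley rats. Rats received an IV infusion of rat ANP to saturate the clearance receptors, so that ANP was removed mainly by NEP. The ethyl ester prodrug was then dosed orally. Blood was sampled at baseline and at intervals up to 8 h. Plasma ANP was read as % baseline, alongside parent plasma levels.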

[13] = Half life in Sprague-Dawley rat at 1 mg/kg, iv; type: ADME, organism-based; conditions: in vivo
[14] = Intrinsic clearance in human Hepatocyte assessed per million cells; type: ADME, cell-based; conditions: hepatocytes, read-out: CLH
[15] = Clearance in Sprague-Dawley rat at 1 mg/kg, iv; type: ADME, organism-based; conditions: in vivo
[16] = Stability in rat liver microsomes assessed as intrinsic clearance; type: ADME, Microsome; conditions: read-out: CLH
[17] = Intrinsic clearance in rat Hepatocyte assessed per million cells; type: ADME, cell-based; conditions: hepatocytes, read-out: CLH
[18] = Oral bioavailability in Sprague-Dawley rat at 3 mg/kg; type: ADME, organism-based; conditions: in vivo
[19] = Plasma concentration in Sprague-Dawley rat at 30 mg/kg, po; type: ADME, organism-based; conditions: in vivo; in short: as §1
[20] = Stability in human liver microsomes assessed as intrinsic clearance; type: ADME, Microsome; conditions: read-out: CLH
[21] = Volume of distribution in Sprague-Dawley rat at 1 mg/kg, iv; type: ADME, organism-based; conditions: in vivo
[22] = Apparent half life in dog; type: ADME, Canis lupus familiaris; conditions: in vivo, read-out: t1/2(app) (converted)
[23] = Clearance in dog plasma; type: ADME, cell-free, Canis lupus familiaris
[24] = Apparent half life in monkey; type: ADME, Macaca mulatta; conditions: rhesus monkey, in vivo; read-out: t1/2(app) (converted)
[25] = Clearance in monkey plasma; type: ADME, cell-free, Macaca mulatta; conditions: rhesus monkey

With CCOC(=O)[C@H](C)C[C@@H](Cc1ccc(-c2ccccc2)cc1)NC(=O)CCC(=O)O the inhibition (Rattus norvegicus [1]) was “Active”.

Compound COc1ccc(Cl)cc1-c1ccc(C[C@H](CC(=O)O)NC(=O)CCC(=O)O)cc1 has an AUC(0-t) at 7 h [2] of 8.1 µM·h, a Vd [3] of 0.1 L/kg and a half-life [4] of 1 h. The clearance [5] was 5 mL/min/kg.

In the case of CCOC(=O)C[C@@H](Cc1ccc(-c2cccc(Cl)c2)cc1)NC(=O)CCC(=O)O, the Activity [6] is reported as 69%, the Activity [7] is reported as 99% and the bioavailability [8] is reported as 42%. It also gave an Activity [9] of 5%, a Cmax [10] of 12.6 µM and an AUC(0-t) at 7 h [11] of 10.1 µM·h. The inhibition (Rattus norvegicus [12]) was “Dose-dependent effect”.

Compound CCOC(=O)C[C@@H](Cc1ccc(-c2cc(Cl)ccc2OC)cc1)NC(=O)CCC(=O)O has a bioavailability [8] of 25%, a Cmax [10] of 5.38 µM and an AUC(0-t) at 7 h [11] of 5.63 µM·h.

For O=C(O)CCC(=O)N[C@@H](CC(=O)O)Cc1ccc(-c2ccccc2)cc1, the inhibition (Rattus norvegicus [1]) was “Active”, the half-life [13] was 2.5 h and the hepatocyte CLint [14] was 0.68 µL/min/1e6 cells. For the same compound, the clearance [15] was 11 mL/min/kg, the microsomal CLint [16] was under 3.42 µL/min/mg and the hepatocyte CLint [17] was 2.1 µL/min/1e6 cells. It also gave a bioavailability [18] of 66%, a concentration [19] of over 2 µM and a microsomal CLint [20] of under 3.42 µL/min/mg. The Vd [21] was 0.2 L/kg.

For O=C(O)CCC(=O)N[C@@H](CC(=O)O)Cc1ccc(-c2cccc(Cl)c2)cc1, the half-life [22] was 0.8 h, the clearance [23] was 29 mL/min/kg and the AUC(0-t) at 7 h [2] was 8.73 µM·h. For the same compound, the half-life [24] was 4 h, the Vd [3] was 0.1 L/kg and the clearance [25] was 3 mL/min/kg. For the same compound, the half-life [4] was 0.8 h and the clearance [5] was 5 mL/min/kg.
